The term IC50 denotes the concentration that gives 50% inhibition.

We go through two compounds from ChEMBL document CHEMBL1145082 (J Med Chem, 2003).

For assay [1], the target named is Tyrosine-protein kinase Blk (Homo sapiens) (UniProt P51451). In words: Inhibition of Blk (B lymphocyte kinase) at 10 uM. Also noted: scale not given: the % may be the effect or the level left. Put shortly: (§1)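 Outsourced selectivity panel. Each kinase phosphorylated its own peptide or protein substrate in the presence of 10 µM compound and 10 µM ATP, within the linear time range. Activity given as mean percent of control incubations from duplicate determinations.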

In assay [2] the target is Tyrosine-protein kinase CSK (Homo sapiens) (UniProt P41240). In words: Inhibition of Csk tyrosine kinase at 10 uM. Also noted: scale not given: the % may be the effect or the level left. The procedure, abridged:
as §1

The target of assay [3] is Cyclin-dependent kinase 2 (Homo sapiens, UniProt P24941). Briefly: Inhibition of Cyclin-dependent kinase 2 (CDK2). Put shortly:
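Reaction started with 30–150 ng kinase, run 1 h at 30 °C. Peptides captured on streptavidin plates and counted. IC50 from 6–10 concentrations; ≥3 experiments in duplicate; ± SEM.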

Assay [4] concerns the target Fibroblast growth factor receptor 3 (Homo sapiens) (UniProt P22607). In words: Inhibition of Fibroblast growth factor receptor 3 at 10 uM. Also noted: scale not given: the % may be the effect or the level left. Put shortly:
as §1

For assay [5], the target named is Glycogen synthase kinase-3 beta (Homo sapiens) (UniProt P49841). Briefly: Inhibition of human glycogen synthase kinase-3beta (GSK3-beta) at 10 uM. Also noted: scale not given: the % may be the effect or the level left. The procedure, abridged:
(§2)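 Upstate kinase selectivity panel: each kinase phosphorylated its peptide or protein substrate with 10 µM compound present and 10 µM ATP. Reactions were linear with time. Activity is reported as the mean percentage of control incubations, from duplicate determinations.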

Assay [6] has as its target Inhibitor of nuclear factor kappa-B kinase subunit beta (Homo sapiens) (UniProt O14920). In words: Inhibition of I-kappa-B-kinase beta at 10 uM. Also noted: scale not given: the % may be the effect or the level left. The procedure, abridged:
as §1

In assay [7] the target is MAP kinase-activated protein kinase 2 (Homo sapiens) (UniProt P49137). In words: Inhibition of human MAP kinase-activated protein kinase 2 at 10 uM. Also noted: scale not given: the % may be the effect or the level left. The procedure, abridged:
as §1

Assay [8] has as its target Mitogen-activated protein kinase 1 (Homo sapiens) (UniProt P28482). Briefly: Inhibition of human Mitogen-activated protein kinase 1 at 10 uM. Also noted: scale not given: the % may be the effect or the level left. Put shortly:
as §1

Assay [9] has as its target Protein kinase C beta type (Homo sapiens, UniProt P05771). Briefly: Inhibition of human Protein kinase C beta 2 at 10 uM. Also noted: scale not given: the % may be the effect or the level left. Put shortly: as §1
Assay [10] deals with Platelet-derived growth factor receptor beta (Homo sapiens) (UniProt P09619). In words: Inhibition of Platelet-derived growth factor receptor beta at 10 uM. Also noted: scale not given: the % may be the effect or the level left. The procedure, abridged:
as §1

For assay [11], the target named is Protein kinase C gamma type (Homo sapiens, UniProt P05129). Briefly: Inhibition of human Protein kinase C gamma at 10 uM. Also noted: scale not given: the % may be the effect or the level left. Put shortly: as §1
Assay [12] has as its target RAC-beta serine/threonine-protein kinase (Homo sapiens) (UniProt P31751). Briefly: Inhibition of Protein kinase B beta at 10 uM. Also noted: scale not given: the % may be the effect or the level left. The procedure, abridged:
as §1

A short description of assay [13]: Inhibitory activity against Protein kinase A was determined.
In assay [14] the target is Protein kinase C alpha type (Homo sapiens, UniProt P17252). Briefly: Inhibition of human Protein kinase C alpha at 10 uM. Also noted: scale not given: the % may be the effect or the level left. Put shortly:
as §1

Assay [15] concerns the target Serine/threonine-protein kinase N2 (Homo sapiens) (UniProt Q16513). In words: Inhibition of human Protein kinase C related kinase 2 (PRK2) at 10 uM. Also noted: scale not given: the % may be the effect or the level left. Put shortly:
as §1

For assay [16], the target named is Protein kinase C theta type (Homo sapiens, UniProt Q04759). In words: Inhibition of Protein kinase C theta. The procedure, abridged: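 Recombinant human PKCθ (5–10 mU) with histone H1 (0.1 mg/mL) and 33P-ATP, total ATP 10 µM, in 8 mM MOPS pH 7.0, 0.2 mM EDTA, 10 mM Mg acetate. Run 40 min at room temperature, stopped with phosphoric acid, then P30 filter counting. IC50 from 6–10 concentrations; ≥3 experiments in duplicate; ± SEM.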

In assay [17] the target is Ribosomal protein S6 kinase alpha-3 (Homo sapiens) (UniProt P51812). In words: (§3) Inhibition of Ribosomal S6 kinase 3 at 10 uM. Also noted: scale not given: the % may be the effect or the level left. The procedure, abridged: as §1
Assay [18] has as its target Ribosomal protein S6 kinase (P70S6K) (Homo sapiens) (UniProt Q9UBS0+P23443). In words: Inhibition of human Ribosomal protein S6 kinase (p70S6K) at 10 uM. It counts as protein-complex assay. Also noted: scale not given: the % may be the effect or the level left. The procedure, abridged: as §2
Assay [19] concerns the target Proto-oncogene tyrosine-protein kinase Src (Homo sapiens) (UniProt P12931). In words: Inhibition of human Src tyrosine kinase at 10 uM. Also noted: scale not given: the % may be the effect or the level left. The procedure, abridged: as §2
The target of assay [20] is Mitogen-activated protein kinase 11 (Homo sapiens) (UniProt Q15759). Briefly: Inhibition of human Stress activated protein kinase 2b at 10 uM. Also noted: scale not given: the % may be the effect or the level left. Put shortly:
as §2

Assay [21] addresses Mitogen-activated protein kinase 8 (Homo sapiens) (UniProt P45983). In words: Inhibition of human c-Jun N-terminal kinase 1-alpha 1 at 10 uM. Also noted: scale not given: the % may be the effect or the level left. Put shortly: as §2
The target of assay [22] is Tyrosine-protein kinase Lck (Homo sapiens) (UniProt P06239). In words: Inhibition of human p56 Lck tyrosine kinase at 10 uM. Also noted: scale not given: the % may be the effect or the level left. The procedure, abridged:
as §2

The target of assay [23] is Insulin receptor (Homo sapiens) (UniProt P06213). In words: Inhibition of Insulin receptor at 10 uM. Also noted: scale not given: the % may be the effect or the level left. The procedure, abridged: as §1
In assay [24] the target is Mitogen-activated protein kinase 8 (Homo sapiens) (UniProt P45983). In words: Inhibition of human JNK1-alpha-1 at 10 uM. Also noted: scale not given: the % may be the effect or the level left. The procedure, abridged:
as §1

The target in assay [25] is Serine/threonine-protein kinase N2 (Homo sapiens) (UniProt Q16513). In words: Inhibition of human protein kinase C-related protein kinase 2 (PRK2) at 10 uM. Also noted: scale not given: the % may be the effect or the level left. The procedure, abridged: as §2
Assay [26] has as its target Ribosomal protein S6 kinase alpha-3 (Homo sapiens) (UniProt P51812). Described as §3. The procedure, abridged:
as §1

Chain of Glycogen synthase kinase-3 beta (Homo sapiens) (P49841 whole entry, looked up): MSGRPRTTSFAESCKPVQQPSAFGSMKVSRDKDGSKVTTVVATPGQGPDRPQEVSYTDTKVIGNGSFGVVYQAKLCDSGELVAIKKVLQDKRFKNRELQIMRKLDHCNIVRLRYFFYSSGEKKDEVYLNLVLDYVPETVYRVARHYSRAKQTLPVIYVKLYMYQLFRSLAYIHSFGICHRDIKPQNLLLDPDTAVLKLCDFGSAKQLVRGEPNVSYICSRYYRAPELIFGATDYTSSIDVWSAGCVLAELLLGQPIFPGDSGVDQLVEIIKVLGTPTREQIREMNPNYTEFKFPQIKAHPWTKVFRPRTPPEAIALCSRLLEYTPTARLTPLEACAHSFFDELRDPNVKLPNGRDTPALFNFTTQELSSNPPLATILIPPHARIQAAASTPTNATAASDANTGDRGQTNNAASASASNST
Chain of Fibroblast growth factor receptor 3 (Homo sapiens) (P22607 23-806 limits assumed): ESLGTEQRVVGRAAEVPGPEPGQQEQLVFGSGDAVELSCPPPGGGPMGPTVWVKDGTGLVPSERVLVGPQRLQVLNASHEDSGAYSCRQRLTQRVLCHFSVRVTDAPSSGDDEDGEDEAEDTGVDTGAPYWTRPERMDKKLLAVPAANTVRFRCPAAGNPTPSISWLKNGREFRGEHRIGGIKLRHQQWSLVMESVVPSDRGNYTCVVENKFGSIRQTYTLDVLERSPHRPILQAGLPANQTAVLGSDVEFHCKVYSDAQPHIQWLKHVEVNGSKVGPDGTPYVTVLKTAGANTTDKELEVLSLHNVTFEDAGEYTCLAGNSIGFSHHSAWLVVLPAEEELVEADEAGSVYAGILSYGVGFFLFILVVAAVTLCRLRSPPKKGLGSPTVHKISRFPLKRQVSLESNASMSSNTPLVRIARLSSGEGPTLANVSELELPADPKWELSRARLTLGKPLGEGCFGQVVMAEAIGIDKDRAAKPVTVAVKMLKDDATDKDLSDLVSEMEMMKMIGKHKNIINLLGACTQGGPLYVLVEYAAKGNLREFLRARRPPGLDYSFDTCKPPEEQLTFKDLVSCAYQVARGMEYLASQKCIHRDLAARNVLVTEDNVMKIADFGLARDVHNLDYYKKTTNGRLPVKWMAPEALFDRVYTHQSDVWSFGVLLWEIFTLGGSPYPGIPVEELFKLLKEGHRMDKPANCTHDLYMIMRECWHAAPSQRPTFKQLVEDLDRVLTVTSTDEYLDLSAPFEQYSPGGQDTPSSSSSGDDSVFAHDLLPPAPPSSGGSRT
Chain of Inhibitor of nuclear factor kappa-B kinase subunit beta (Homo sapiens) (O14920 whole entry): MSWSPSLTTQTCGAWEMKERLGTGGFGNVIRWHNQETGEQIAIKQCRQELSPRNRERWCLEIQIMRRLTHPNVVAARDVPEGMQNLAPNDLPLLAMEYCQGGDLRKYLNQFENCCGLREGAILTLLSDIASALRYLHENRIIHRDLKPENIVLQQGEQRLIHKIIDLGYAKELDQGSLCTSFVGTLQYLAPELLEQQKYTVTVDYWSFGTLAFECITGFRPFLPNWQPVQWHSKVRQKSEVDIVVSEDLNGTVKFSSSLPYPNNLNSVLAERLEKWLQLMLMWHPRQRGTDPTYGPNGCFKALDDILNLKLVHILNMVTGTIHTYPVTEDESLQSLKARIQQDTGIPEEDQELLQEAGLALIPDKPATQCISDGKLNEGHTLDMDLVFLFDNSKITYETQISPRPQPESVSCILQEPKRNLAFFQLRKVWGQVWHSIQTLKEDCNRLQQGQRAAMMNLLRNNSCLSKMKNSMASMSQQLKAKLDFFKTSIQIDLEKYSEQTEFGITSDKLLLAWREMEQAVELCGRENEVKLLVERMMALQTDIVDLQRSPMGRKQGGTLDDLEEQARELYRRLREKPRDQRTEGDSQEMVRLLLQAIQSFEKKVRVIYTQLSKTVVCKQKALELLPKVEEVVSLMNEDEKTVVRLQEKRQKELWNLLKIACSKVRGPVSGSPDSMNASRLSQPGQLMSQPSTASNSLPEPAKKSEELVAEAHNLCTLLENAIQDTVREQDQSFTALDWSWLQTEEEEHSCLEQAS
Chain of Proto-oncogene tyrosine-protein kinase Src (Homo sapiens) (P12931 2-536 limits assumed): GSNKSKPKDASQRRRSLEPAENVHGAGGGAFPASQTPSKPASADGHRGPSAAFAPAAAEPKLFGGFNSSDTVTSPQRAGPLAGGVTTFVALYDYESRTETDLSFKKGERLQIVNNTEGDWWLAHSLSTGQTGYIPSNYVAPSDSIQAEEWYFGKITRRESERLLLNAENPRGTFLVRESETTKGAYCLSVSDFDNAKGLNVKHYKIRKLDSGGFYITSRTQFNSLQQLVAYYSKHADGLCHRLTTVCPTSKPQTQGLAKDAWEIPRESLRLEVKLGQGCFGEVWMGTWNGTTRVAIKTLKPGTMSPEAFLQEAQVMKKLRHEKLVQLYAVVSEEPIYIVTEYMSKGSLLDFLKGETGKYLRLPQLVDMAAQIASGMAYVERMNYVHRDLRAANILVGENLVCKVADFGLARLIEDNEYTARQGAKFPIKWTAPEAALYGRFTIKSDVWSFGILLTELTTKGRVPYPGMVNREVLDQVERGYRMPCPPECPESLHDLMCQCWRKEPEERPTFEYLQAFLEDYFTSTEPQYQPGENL
Chain of Ribosomal protein S6 kinase alpha-3 (Homo sapiens) (P51812 whole entry): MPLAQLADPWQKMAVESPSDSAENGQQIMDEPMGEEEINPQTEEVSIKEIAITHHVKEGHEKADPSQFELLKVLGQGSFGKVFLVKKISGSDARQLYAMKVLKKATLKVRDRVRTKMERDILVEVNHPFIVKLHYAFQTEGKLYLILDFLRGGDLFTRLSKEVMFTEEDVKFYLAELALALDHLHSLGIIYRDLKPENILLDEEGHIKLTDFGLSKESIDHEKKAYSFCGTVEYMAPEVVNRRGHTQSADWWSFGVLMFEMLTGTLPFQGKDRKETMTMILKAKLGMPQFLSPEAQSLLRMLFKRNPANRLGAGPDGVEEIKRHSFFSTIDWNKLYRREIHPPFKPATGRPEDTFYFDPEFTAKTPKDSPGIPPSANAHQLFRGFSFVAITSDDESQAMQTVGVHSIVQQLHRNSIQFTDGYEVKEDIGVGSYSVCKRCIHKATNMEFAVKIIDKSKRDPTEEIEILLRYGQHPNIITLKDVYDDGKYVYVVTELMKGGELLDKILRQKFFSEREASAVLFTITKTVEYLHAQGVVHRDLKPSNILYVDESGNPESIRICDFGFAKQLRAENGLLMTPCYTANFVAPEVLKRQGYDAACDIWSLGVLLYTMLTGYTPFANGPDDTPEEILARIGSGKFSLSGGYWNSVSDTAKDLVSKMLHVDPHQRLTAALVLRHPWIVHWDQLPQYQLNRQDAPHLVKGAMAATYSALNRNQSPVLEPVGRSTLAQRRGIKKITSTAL
Chain of Protein kinase C beta type (P05771 2-671 limits assumed): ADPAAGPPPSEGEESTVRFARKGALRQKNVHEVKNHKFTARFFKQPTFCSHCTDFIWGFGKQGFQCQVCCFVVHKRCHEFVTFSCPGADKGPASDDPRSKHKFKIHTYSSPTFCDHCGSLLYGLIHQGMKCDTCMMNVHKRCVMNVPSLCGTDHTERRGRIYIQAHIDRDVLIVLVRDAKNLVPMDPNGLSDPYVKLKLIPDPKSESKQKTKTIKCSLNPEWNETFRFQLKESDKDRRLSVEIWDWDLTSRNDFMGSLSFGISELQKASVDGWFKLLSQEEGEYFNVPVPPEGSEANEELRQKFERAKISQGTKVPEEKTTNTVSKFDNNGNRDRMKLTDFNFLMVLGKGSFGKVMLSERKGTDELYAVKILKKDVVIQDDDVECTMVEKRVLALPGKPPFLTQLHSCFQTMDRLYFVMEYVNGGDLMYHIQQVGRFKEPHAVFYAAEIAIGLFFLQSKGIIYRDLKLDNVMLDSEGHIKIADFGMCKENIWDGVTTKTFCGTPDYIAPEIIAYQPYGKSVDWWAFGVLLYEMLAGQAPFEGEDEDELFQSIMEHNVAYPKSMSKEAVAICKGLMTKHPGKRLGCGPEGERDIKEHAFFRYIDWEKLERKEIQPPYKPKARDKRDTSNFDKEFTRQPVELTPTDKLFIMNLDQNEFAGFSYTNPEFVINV
Chain of Mitogen-activated protein kinase 8 (Homo sapiens) (P45983 whole entry): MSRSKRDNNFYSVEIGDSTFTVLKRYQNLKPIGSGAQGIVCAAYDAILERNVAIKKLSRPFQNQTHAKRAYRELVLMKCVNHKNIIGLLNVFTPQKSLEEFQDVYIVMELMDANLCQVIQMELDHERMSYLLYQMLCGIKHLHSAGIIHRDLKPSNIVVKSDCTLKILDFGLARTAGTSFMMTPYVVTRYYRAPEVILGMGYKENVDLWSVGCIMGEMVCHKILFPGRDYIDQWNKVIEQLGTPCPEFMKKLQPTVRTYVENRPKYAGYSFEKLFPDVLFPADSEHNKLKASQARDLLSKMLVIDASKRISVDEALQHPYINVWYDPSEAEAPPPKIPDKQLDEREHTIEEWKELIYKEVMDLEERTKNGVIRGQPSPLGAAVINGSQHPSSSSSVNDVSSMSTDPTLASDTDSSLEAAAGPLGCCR
Chain of Tyrosine-protein kinase Lck (Homo sapiens) (P06239 2-509 limits assumed): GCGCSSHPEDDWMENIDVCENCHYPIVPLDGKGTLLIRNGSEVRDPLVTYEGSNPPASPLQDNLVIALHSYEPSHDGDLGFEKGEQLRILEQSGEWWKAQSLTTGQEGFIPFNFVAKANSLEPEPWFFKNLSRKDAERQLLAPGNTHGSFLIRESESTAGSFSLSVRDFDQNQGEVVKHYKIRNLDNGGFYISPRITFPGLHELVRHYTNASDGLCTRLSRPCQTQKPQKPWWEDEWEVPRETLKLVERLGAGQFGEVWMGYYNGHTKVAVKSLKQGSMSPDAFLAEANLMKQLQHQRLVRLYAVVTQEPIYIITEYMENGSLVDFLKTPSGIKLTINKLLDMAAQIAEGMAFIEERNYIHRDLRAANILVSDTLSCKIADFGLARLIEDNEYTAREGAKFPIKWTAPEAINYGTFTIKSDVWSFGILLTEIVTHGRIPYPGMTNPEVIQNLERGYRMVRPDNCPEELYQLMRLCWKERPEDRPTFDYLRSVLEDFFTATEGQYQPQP

As for `O=C1NC(=O)C2=C1c1cn(c3ncccc13)CCOCCOCCOCCn1cc2c2cccnc21`, the Activity in assay [1] was determined as 90%; in assay [2], 84%; in assay [4], 58%; in [5], 0%; in assay [6] it was 97%; in [7], 97%. Also, the Activity in assay [8] was 106%; in assay [9], 15%; in assay [10] it was 84%; in assay [11], 77%; in [12], 93%; in assay [14] it was 51%. In addition, the Activity in assay [15] came out at 92%; in assay [17], 21%; in assay [18], 92%; in [19], 90%; in assay [20] it was 105%; in assay [21], 78%. In [22], the Activity was 194%. The IC50 in assay [3], in assay [13] and in assay [16] was greater than 10 µM each time.

For `O=C1NC(=O)C2=C1c1cn(c3ncccc13)CCOCCOCCOCCOCCn1cc2c2cccnc21`, the Activity in assay [1] is 96%; in assay [2] it was 103%; in assay [4], 61%; in assay [5], 0%; in assay [6], 101%; in assay [23], 92%. Also, the Activity in assay [24] turned out to be 98%; in assay [7] it was 85%; in assay [9], 69%; in assay [10], 86%; in assay [25], 104%; in assay [11] it was 96%. Besides, the Activity in [12] was determined as 97%; in [14], 94%; in assay [18], 93%; in assay [19] it was 89%; in [20], 104%; in [22], 174%. For the same compound, the 50% inhibitory concentration (IC50) in assay [3], in assay [13] and in [16] was greater than 10 µM each time. In assay [26], this compound gave an Of control of 63%.
